Where “and” joins values, the source holds several entries; their conditions need not be identical. Equal entries are not always repeated.
Experiments:
BT-474 = assay: Antiproliferative activity against human BT474 cells after 4 days by SRB method; assay type: functional; details: BT-474, 96 h
[1] = biological target: Heat shock protein HSP 90-beta (Homo sapiens, UniProt P08238); assay: Inhibition of fluorescently labeled VER51001 binding to full length human HSP90beta after 30 mins by fluorescence polarization assay
HCT-116 = assay: Antiproliferative activity against human HCT116 cells after 4 days by SRB method; assay type: functional; details: HCT-116, 96 h
MDA-MB-468 = assay: Antiproliferative activity against human MDA-MB-468 cells after 4 days by SRB method; assay type: functional; details: MDA-MB-468, 96 h
[2] = Cmax in Balb-C mouse kidney at 5 mg/kg, po; assay type: ADME, organism-based; parameters: dose 5 mg/kg, route oral
[3] = biological target: T1, Voltage-gated inwardly rectifying potassium channel KCNH2 (Homo sapiens, UniProt Q12809); assay: Displacement of [3H]-dofetilide from human ERG
[4] = Tmax in Balb-C mouse plasma at 5 mg/kg, po; assay type: ADME, organism-based; parameters: dose 5 mg/kg, route oral
[5] = Ratio of drug level in kidney to plasma of Balb-C mouse at 5 mg/kg, po; assay type: ADME, organism-based; parameters: dose 5 mg/kg, route oral
UGT [6] = assay: Intrinsic clearance in human liver microsomes assessed as UGT-mediated glucuronidation after 30 mins by LC-MS/MS analysis; assay type: ADME, Microsome; details: read-out: CLH
[7] = biological target: T1, Voltage-gated inwardly rectifying potassium channel KCNH2; assay: Inhibition of human ERG expressed in HEK293 cells by voltage-clamp method; assay type: cell-based
[8] = Tmax in Balb-C mouse kidney at 5 mg/kg, po; assay type: ADME, organism-based; parameters: dose 5 mg/kg, route oral
[9] = AUC (0 to 2 hrs ) in Balb-C mouse kidney at 5 mg/kg, po; assay type: ADME, organism-based; parameters: time < 2 hr, dose 5 mg/kg, route oral
UGT [10] = assay: Intrinsic clearance in human liver microsomes assessed as UGT-mediated glucuronidation extraction ratio after 30 mins by LC-MS/MS analysis; assay type: ADME, Microsome; details: read-out: ERH
[11] = AUC (0 to 2 hrs ) in Balb-C mouse plasma at 5 mg/kg, po; assay type: ADME, organism-based; parameters: time < 2 hr, dose 5 mg/kg, route oral
[12] = Cmax in Balb-C mouse plasma at 5 mg/kg, po; assay type: ADME, organism-based; parameters: dose 5 mg/kg, route oral
[13] = AUC (0 to infinity) in Balb-C mouse muscle at 5 mg/kg, po; assay type: ADME, organism-based, Muscle tissue; parameters: time infinity, dose 5 mg/kg, route oral
[14] = Half life in Balb-C mouse muscle at 5 mg/kg, po; assay type: ADME, organism-based, Muscle tissue; parameters: dose 5 mg/kg, route oral
[15] = Half life in Balb-C mouse plasma at 5 mg/kg, po; assay type: ADME, organism-based; parameters: dose 5 mg/kg, route oral
[16] = Ratio of drug level in muscle to plasma of Balb-C mouse at 5 mg/kg, po; assay type: ADME, organism-based; parameters: dose 5 mg/kg, route oral
[17] = Binding affinity to HSP90 after 30 mins by ITC assay
Method in brief: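 Isothermal titration calorimetry at 25 °C with stirring at 1000 rpm. Ligands came from a 20 mM DMSO stock and were run in dialysis buffer with 1% DMSO. Ligand 10 µM in the cell, protein 100–200 µM in the syringe, 8–16 injections at 300 s spacing. One-site fit.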

[18] = AUC (0 to infinity) in Balb-C mouse plasma at 5 mg/kg, po; assay type: ADME, organism-based; parameters: time infinity, dose 5 mg/kg, route oral
[19] = AUC (0 to infinity) in Balb-C mouse kidney at 5 mg/kg, po; assay type: ADME, organism-based; parameters: time infinity, dose 5 mg/kg, route oral
[20] = Tmax in Balb-C mouse muscle at 5 mg/kg, po; assay type: ADME, organism-based, Muscle tissue; parameters: dose 5 mg/kg, route oral
[21] = Cmax in Balb-C mouse muscle at 5 mg/kg, po; assay type: ADME, organism-based, Muscle tissue; parameters: dose 5 mg/kg, route oral
[22] = Half life in Balb-C mouse kidney at 5 mg/kg, po; assay type: ADME, organism-based; parameters: dose 5 mg/kg, route oral
[23] = Binding affinity to hexa His-tagged HSP90 (9-236 aminoacids) by SPR assay
Method in brief: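 NTA chip charged with 0.5 mM Ni2+, then 100 nM His-tagged HSP90 captured to about 1500 RU. Running buffer 10 mM HEPES pH 7.4, 150 mM NaCl, EDTA, 0.05% Tween-20, 1% DMSO. Surface was reloaded for each concentration. Double-referenced sensorgrams were fitted globally to a single-step kinetic model.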

Heat shock protein HSP 90-beta, sequence (P08238 whole entry): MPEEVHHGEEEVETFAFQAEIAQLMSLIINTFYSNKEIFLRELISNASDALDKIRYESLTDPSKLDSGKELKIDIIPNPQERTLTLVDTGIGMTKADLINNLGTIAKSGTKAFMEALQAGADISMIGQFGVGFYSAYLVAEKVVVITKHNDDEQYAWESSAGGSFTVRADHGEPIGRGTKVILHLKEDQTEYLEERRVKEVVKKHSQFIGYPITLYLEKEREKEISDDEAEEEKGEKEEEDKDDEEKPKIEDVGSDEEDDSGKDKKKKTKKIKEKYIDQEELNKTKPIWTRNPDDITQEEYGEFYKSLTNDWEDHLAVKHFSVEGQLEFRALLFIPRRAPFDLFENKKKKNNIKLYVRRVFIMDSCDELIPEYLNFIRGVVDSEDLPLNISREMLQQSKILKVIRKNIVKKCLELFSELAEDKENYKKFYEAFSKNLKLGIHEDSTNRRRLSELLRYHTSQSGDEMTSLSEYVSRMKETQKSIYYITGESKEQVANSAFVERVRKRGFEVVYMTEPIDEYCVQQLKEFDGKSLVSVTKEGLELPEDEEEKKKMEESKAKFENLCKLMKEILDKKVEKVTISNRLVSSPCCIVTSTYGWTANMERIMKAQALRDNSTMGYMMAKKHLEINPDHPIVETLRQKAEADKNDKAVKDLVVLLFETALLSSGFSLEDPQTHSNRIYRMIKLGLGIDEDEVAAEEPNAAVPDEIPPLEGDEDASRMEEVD
T1 sequence (Q12809 whole entry): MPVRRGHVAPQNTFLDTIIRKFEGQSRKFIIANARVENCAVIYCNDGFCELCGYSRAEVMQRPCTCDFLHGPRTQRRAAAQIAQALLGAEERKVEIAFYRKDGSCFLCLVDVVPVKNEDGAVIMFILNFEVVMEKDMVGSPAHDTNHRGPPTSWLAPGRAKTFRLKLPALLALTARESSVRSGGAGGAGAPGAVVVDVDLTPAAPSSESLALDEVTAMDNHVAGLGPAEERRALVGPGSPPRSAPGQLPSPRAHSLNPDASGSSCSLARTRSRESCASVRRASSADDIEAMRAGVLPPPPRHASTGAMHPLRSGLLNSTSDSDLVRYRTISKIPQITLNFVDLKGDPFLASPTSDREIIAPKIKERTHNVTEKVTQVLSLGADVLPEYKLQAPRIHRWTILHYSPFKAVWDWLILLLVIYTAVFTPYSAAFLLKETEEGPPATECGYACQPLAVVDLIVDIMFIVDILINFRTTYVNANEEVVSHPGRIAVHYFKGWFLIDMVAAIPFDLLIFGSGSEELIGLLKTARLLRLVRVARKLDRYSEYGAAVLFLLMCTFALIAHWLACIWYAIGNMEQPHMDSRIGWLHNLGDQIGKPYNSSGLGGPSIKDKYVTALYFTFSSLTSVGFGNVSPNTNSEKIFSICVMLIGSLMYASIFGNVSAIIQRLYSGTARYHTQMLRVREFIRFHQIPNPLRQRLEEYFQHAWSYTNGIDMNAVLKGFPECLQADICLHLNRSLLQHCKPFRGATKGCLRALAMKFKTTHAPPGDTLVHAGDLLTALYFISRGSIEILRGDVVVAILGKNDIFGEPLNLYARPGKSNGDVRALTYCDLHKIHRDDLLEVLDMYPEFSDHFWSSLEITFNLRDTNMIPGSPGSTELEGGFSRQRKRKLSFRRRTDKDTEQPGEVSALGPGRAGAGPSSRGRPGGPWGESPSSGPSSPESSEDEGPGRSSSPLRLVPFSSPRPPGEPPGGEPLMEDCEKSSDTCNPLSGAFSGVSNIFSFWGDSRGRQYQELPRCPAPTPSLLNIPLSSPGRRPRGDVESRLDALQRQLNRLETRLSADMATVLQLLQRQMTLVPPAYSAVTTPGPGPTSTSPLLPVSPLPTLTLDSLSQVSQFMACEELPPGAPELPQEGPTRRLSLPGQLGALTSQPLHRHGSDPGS

Compound	GI50 (BT-474)	Ki [1]	GI50 (HCT-116)	GI50 (MDA-MB-468)	Kd [23]	further results
CCN(CC)CCOc1nc(-c2cc(OC)c(Cl)cc2Cl)c2c(C#N)c[nH]c2n1	2010 nM	62 nM	–	–	–	–
COc1cc(Cl)c(-c2nc(SCC(=O)N3CCC3)nc3[nH]cc(C#N)c23)cc1OC	31 nM	< 1 nM	28 nM	35 nM	–	–
CNC(=O)CSc1nc(-c2cc(OC)c(OC)cc2Cl)c2c(C#N)c[nH]c2n1	56 nM	< 1 nM	42 nM	33 nM	–	–
COc1cc(Cl)c(-c2nc(SCC(=O)N(C)C)nc3[nH]cc(C#N)c23)cc1O	20 nM	< 1 nM	131 nM	23 nM	–	Cmax [2]: 31 ng/mL and 72 nM; IC50 [3]: > 30000 nM; Tmax [4]: 15 min; Kp [5]: 2.6; microsomal CLint (UGT [6]): 73 µL/min/mg; IC50 [7]: > 30000 nM; Tmax [8]: 30 min; AUC(0-t) at 2 h [9]: 41 ng·h/mL; hepatic extraction ratio at 0.5 h (UGT [10]): 0.8; AUC(0-t) at 2 h [11]: 16 ng·h/mL; Cmax [12]: 25 nM and 11 ng/mL
COc1cc(Cl)c(-c2nc(SCC(=O)N(C)C)nc3[nH]cc(C#N)c23)cc1OC	34 nM	< 1 nM	32 nM	30 nM	–	AUC(0-inf) [13]: 231 ng·h/mL; Cmax [2]: 12.5 µM and 5390 ng/mL; half-life [14]: 144 min; half-life [15]: 84 min; Kp [16]: 0.8; IC50 [3]: > 30000 nM; Tmax [4]: 15 min; Kd [17]: < 3 nM; Kp [5]: 23.3; AUC(0-inf) [18]: 297 ng·h/mL; microsomal CLint (UGT [6]): 4 µL/min/mg; IC50 [7]: > 30000 nM; AUC(0-inf) [19]: 6920 ng·h/mL; Tmax [20]: 15 min; Tmax [8]: 15 min; Cmax [21]: 158 nM and 68 ng/mL; half-life [22]: 72 min; Cmax [12]: 553 nM and 239 ng/mL
CCN(CC)CCOc1cc(-c2nc(SCC(=O)NC)nc3[nH]cc(C#N)c23)c(Cl)cc1Cl	78 nM	8 nM	–	–	–	IC50 [3]: 3140 nM; IC50 [7]: 17800 nM
CCN(CC)CCSc1nc(-c2cc(OC)c(C#N)cc2Cl)c2c(C#N)c[nH]c2n1	80 nM	< 1 nM	–	–	–	–
COc1cc(Cl)c(-c2nc(SC(C)C)nc3[nH]cc(C#N)c23)cc1OCCN1CCC(F)(F)C1	388 nM	172 nM	–	–	–	–
COc1cc(Cl)c(-c2nc(SCC(=O)NC3CC3)nc3[nH]cc(C#N)c23)cc1OC	69 nM	< 1 nM	60 nM	62 nM	–	–
COc1cc(Cl)c(-c2nc(SCC(=O)NC3CC3)nc3[nH]cc(C#N)c23)cc1O	102 nM	< 1 nM	1160 nM	236 nM	–	–
CCOc1cc(-c2nc(SCC(=O)NC3CC3)nc3[nH]cc(C#N)c23)c(Cl)cc1OC	25 nM	< 1 nM	20 nM	23 nM	–	–
COc1cc(Cl)c(-c2nc(SCC(=O)NC(C)C)nc3[nH]cc(C#N)c23)cc1O	161 nM	3 nM	238 nM	178 nM	–	–
CCNC(=O)CSc1nc(-c2cc(OC)c(OC)cc2Cl)c2c(C#N)c[nH]c2n1	141 nM	2 nM	42 nM	59 nM	–	–
CCNC(=O)CSc1nc(-c2cc(OCC)c(OC)cc2Cl)c2c(C#N)c[nH]c2n1	44 nM	< 1 nM	40 nM	64 nM	–	–
COc1cc(Cl)c(-c2nc(SCC(=O)NC(C)(C)C)nc3[nH]cc(C#N)c23)cc1O	128 nM	< 1 nM	117 nM	152 nM	–	–
COc1cc(Cl)c(-c2nc(SCC(=O)NC(C)(C)C)nc3[nH]cc(C#N)c23)cc1OC	121 nM	< 1 nM	50 nM	84 nM	–	–
CCOc1cc(-c2nc(SCC(=O)NC(C)C)nc3[nH]cc(C#N)c23)c(Cl)cc1OC	84 nM	< 1 nM	65 nM	77 nM	–	–
COc1cc(Cl)c(-c2nc(SCC(=O)NC(C)C)nc3[nH]cc(C#N)c23)cc1OC	81 nM	< 1 nM	81 nM	102 nM	–	–
COc1cc(Cl)c(-c2nc(SCC(=O)NCCF)nc3[nH]cc(C#N)c23)cc1OC	136 nM	5 nM	98 nM	178 nM	–	–
COc1cc(Cl)c(-c2nc(SCC(=O)NCCF)nc3[nH]cc(C#N)c23)cc1O	85 nM	2 nM	728 nM	183 nM	–	–
COc1cc(Cl)c(-c2nc(SCC(=O)NCC(F)(F)F)nc3[nH]cc(C#N)c23)cc1OC	45 nM	< 1 nM	153 nM	124 nM	–	–
COc1cc(Cl)c(-c2nc(SCC(=O)N3CCC3)nc3[nH]cc(C#N)c23)cc1O	21 nM	< 1 nM	172 nM	28 nM	–	–
CSc1nc(-c2ccc(C#N)cc2)c2cc[nH]c2n1	–	> 200000 nM	–	–	> 100000 nM	–
CSc1nc(-c2ccc(C)cc2C)c2c(C#N)c[nH]c2n1	–	195 nM	–	–	–	Kd [17]: 156 nM

Compound	GI50 (BT-474)	Ki [1]	GI50 (HCT-116)	GI50 (MDA-MB-468)	Kd [23]	further results
CSc1nc(-c2ccc(F)cc2C)c2c(C#N)c[nH]c2n1	–	358 nM	–	–	430 nM	Kd [17]: 251 nM
CSc1nc(-c2ccc(C#N)cc2)c2c(C#N)c[nH]c2n1	–	204 nM	–	–	1220 nM	–
CSc1nc(-c2ccc(C)cc2C)c2c(C#N)n[nH]c2n1	–	5230 nM	–	–	38000 nM	–
CSc1nc(-c2ccc(C)cc2C)c2c(Br)c[nH]c2n1	–	> 200000 nM	–	–	> 20000 nM	–
CSc1nc(-c2ccc(C)cc2C)c2c(C)c[nH]c2n1	–	> 200000 nM	–	–	19300 nM	–
CSc1nc(-c2ccc(C)cc2C)c2c(C(F)(F)F)c[nH]c2n1	–	2640 nM	–	–	55000 nM	–
CSc1nc(-c2ccc(C)cc2C)c2c(C3CC3)c[nH]c2n1	–	> 50000 nM	–	–	> 100000 nM	–
CSc1nc(-c2ccc(F)cc2C)c2c(C(N)=O)c[nH]c2n1	–	> 200000 nM	–	–	> 100000 nM	–
Cc1ccc(-c2ncnc3[nH]cc(C#N)c23)c(C)c1	–	2830 nM	–	–	1880 nM	Kd [17]: 1620 nM
COc1nc(-c2ccc(F)cc2C)c2c(C#N)c[nH]c2n1	–	628 nM	–	–	2810 nM	Kd [17]: 725 nM
CNc1nc(-c2ccc(F)cc2C)c2c(C#N)c[nH]c2n1	–	4070 nM	–	–	4260 nM	Kd [17]: 3690 nM
CCc1nc(-c2ccc(F)cc2C)c2c(C#N)c[nH]c2n1	–	1720 nM	–	–	2220 nM	Kd [17]: 1830 nM
CSc1nc(-c2cc(OCCN3CCCC3)c(Cl)cc2Cl)c2c(C#N)c[nH]c2n1	48 nM	4 nM	–	–	–	–
CCN(CC)CCOc1cc(-c2nc(SC)nc3[nH]cc(C#N)c23)c(Cl)cc1Cl	31 nM	2 nM	–	–	–	–
COc1cc(Cl)c(-c2nc(SC)nc3[nH]cc(C#N)c23)cc1OCCN1CC[C@H](F)C1	31 nM	3 nM	–	–	–	–
COc1cc(Cl)c(-c2nc(SC)nc3[nH]cc(C#N)c23)cc1OCCN1CCC(F)(F)C1	47 nM	12 nM	–	–	–	–
CCN(CC)CCSc1nc(-c2cc(OC)c(Cl)cc2Cl)c2c(C#N)c[nH]c2n1	72 nM	< 1 nM	–	–	–	–
CCN(CC)CCSc1nc(-c2cc(OC)c(OC)cc2Cl)c2c(C#N)c[nH]c2n1	26 nM	7 nM	–	–	–	–
CSc1nc(-c2ccc(F)cc2C)c2nc[nH]c2n1	–	12800 nM	–	–	2300 nM	Kd [17]: 2730 nM
CSc1nc(-c2ccc(C#N)cc2)c2nc[nH]c2n1	–	24500 nM	–	–	> 20000 nM	–
CSc1nc(-c2ccc(C)cc2C)c2cc[nH]c2n1	–	> 200000 nM	–	–	> 100000 nM	–
CSc1nc(-c2ccc(F)cc2C)c2cc[nH]c2n1	–	> 200000 nM	–	–	> 100000 nM	–
CSc1nc(-c2ccc(Cl)cc2C)c2nc[nH]c2n1	–	661 nM	–	–	> 20000 nM	–

— ChEMBL document CHEMBL2157917, “Targeting conserved water molecules: design of 4-aryl-5-cyanopyrrolo[2,3-d]pyrimidine Hsp90 inhibitors using fragment-based screening and structure-based optimization” (Bioorg Med Chem, 2012)
